Measurements taken from article PMC9398096 (Molecular Cancer Therapeutics, 2021).
Where “and” joins values, the source holds several entries; their conditions need not be identical. Equal values may be shown once. Read-outs that look alike come from different tables or passages of the source.

Legend:
[1] = Stability of the base moiety in an aqueous environment; settings: pH 6
[2] = tested on: LINE-1 methylation in Kasumi-1 cells; assay: LINE-1 methylation by pyrosequencing in Kasumi-1 cells; assay type: cell-based, human; settings: 500 nmol/L, untreated 90.7%
[3] = tested on: LINE-1 methylation in KG1a cells; assay: LINE-1 methylation by pyrosequencing in KG1a cells; assay type: cell-based, human; settings: 500 nmol/L, untreated 89.1%
[4] = tested on: LINE-1 methylation in MDS-L cells; assay: LINE-1 methylation by bisulfite pyrosequencing in MDS-L cells; assay type: cell-based, human; settings: 100 nmol/L; for LINE-1 methylation level: untreated 88.9%
MDS and AML cells [5] = assay: Apoptosis of MDS and AML cells; assay type: cell-based, human
[6] = mice, Supplementary Table S4, cited from earlier work
[7] = Long-term administration safety in BALB/c mice; assay type: in vivo; settings: for anemia (hematopoietic toxicity) / survival on long-term administration: high dose: DAC 2.5 mg/kg or OR21 7.5 mg/kg
How it was run: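 Non-immunodeficient BALB/c mice received long-term dosing of the test compound at 7.5 (high) or 3.7 (low) mg/kg, or a reference hypomethylating agent at 2.5 or 1.25 mg/kg. Anemia and survival were monitored while dosing continued, through at least day 57.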

[8] = tested on: AZA-resistant HL60 (HL60R) cells; assay: AZA-resistant HL60; assay type: cell-based, human; settings: in vitro; similar extent as DAC, more effectively than AZA
HL60R cells = assay: HL60R xenograft model; assay type: in vivo, mice
SKM1 cells = assay: SKM1 xenograft mouse model; assay type: in vivo, BALB/c Rag-2/JAK3 double-deficient (BRJ) mice; settings: twice weekly from day 7 posttransplantation
MDS and AML cells [9] = assay: Cell proliferation; assay type: cell-based, human; settings: dose-dependent
How it was run: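 Growth of MDS and AML cell lines was measured by CCK-8 assay after 72 hours of treatment across a dose range. IC50 was derived by nonlinear regression of the dose–response curves.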

[10] = Pharmacokinetics in cynomolgus monkeys; assay type: in vivo, cynomolgus monkey
MDS-L cells = assay: Flow cytometry of differentiation markers CD11b and HLA-DR; assay type: cell-based, human
[11] = tested on: LINE-1 methylation in HL60 cells; assay: LINE-1 methylation by pyrosequencing in HL60 cells; assay type: cell-based, human; settings: 500 nmol/L, untreated 83.7
[12] = tested on: LINE-1 methylation in THP-1 cells; assay: LINE-1 methylation by pyrosequencing in THP-1 cells; assay type: cell-based, human; settings: 500 nmol/L, untreated 69.0%
HL60 cells = assay: HL60 xenograft mouse model; assay type: in vivo, BALB/c Rag-2/JAK3 double-deficient (BRJ) mice; settings: for LINE-1 methylation in bone marrow cells / hemoglobin levels: DAC 1.0 mg/kg or OR21 2.7 mg/kg twice weekly; for LINE-1 methylation in bone marrow cells: vehicle 83.7%; for hemoglobin levels: at the time of sacrifice, vehicle 17.5 g/dL; for human CD45-positive cells in PB: day 37, vehicle 2.96%; for CD11b-positive cells in PB: late treatment from day +28, days +35 to +40, vehicle 43.3%
DNMT1 = assay: Western blot of DNMT1 in MDS and AML cell lines; assay type: cell-based, human; settings: 100 or 500 nmol/L; MDS-L, SKM1, HL60, THP-1
[13] = tested on: LINE-1 methylation in SKM1 cells; assay: LINE-1 methylation by bisulfite pyrosequencing in SKM1 cells; assay type: cell-based, human; settings: 100 nmol/L, untreated 82.7%
[14] = DAC 1.0 mg/kg or OR21 2.7 mg/kg twice weekly from day 5, vehicle 44 days
[15] = DAC 1.0 mg/kg or OR21 2.7 mg/kg twice weekly from day 5
[16] = higher dose: DAC 2.0 mg/kg or OR21 5.4 mg/kg, vehicle 48 days

With `CC[Si](CC)(CC)OC[C@H]1O[C@@H](n2cnc(N)nc2=O)C[C@@H]1O` [OR21, 5′-O-triethylsilyl-2′-deoxy-5-azacytidine] the half-life [1] was 20 h, the LINE-1 methylation level [2] was 78.6% and the LINE-1 methylation level [3] was 82.4%. The “LINE-1 methylation levels, effect of treatment” value [4] was “significantly decreased”, the LINE-1 methylation level [4] was 74.2% and the apoptosis (MDS and AML cells [5]; MDS and AML cells, dose-dependent) was “induced apoptosis”. For the same compound, the “apoptosis of primary cells” value (MDS and AML cells [5]; primary MDS and AML cells) was “induced apoptosis of primary MDS and AML cells”, the “AUC of released DAC” value ([6]; intraperitoneal 1.59 μmol/L/kg OR21) was 0.38 µmol/L/h and the “peak plasma concentration of DAC” value ([6]; intraperitoneal administration of 1.59 μmol/L/kg OR21) was 0.43 µmol/L. For the same compound, the “anemia (hematopoietic toxicity)” value [7] was “developed anemia by day 29, but recovered by day 57”, the “survival on long-term administration” value [7] was “all were still alive after 80 days” and the “growth of HL60R cells” value [8] was “inhibited growth”. For the same compound, the survival (HL60R cells; P = 0.0188) was “significantly prolonged survival”, the “human CD45-positive cells in peripheral blood” value (SKM1 cells; day 28, vehicle 6.40%) was 0.31% and the median overall survival (SKM1 cells; vehicle 29 days) was greater than 53 days. The cell growth (MDS and AML cells [9]) was “inhibited growth”, the AUC ([10]; 10.9 μmol/kg (3.75 mg/kg) duodenal administration) was 0.25 (±0.14) μmol/L/hour and the AUC ([10]; 9.0 mg/kg (26.3 μmol/kg) duodenal administration) was 0.45 ± 0.23 µmol/L/h. For the same compound, the “expression of CD11b” value (MDS-L cells) was “upregulated”, the “expression of HLA-DR” value (MDS-L cells) was “downregulated” and the LINE-1 methylation level [11] was 76.0%. For the same compound, the LINE-1 methylation level [12] was 64.6%, the median overall survival (HL60 cells; [14]) was 49 days and the “LINE-1 methylation in bone marrow cells” value (HL60 cells) was 63.0%. The hemoglobin levels (HL60 cells) was 17.1 g/dL and 17.1(±0.31) g/dL, the “human CD45-positive cells in PB” value (HL60 cells; [15]) was 0.75% and the median overall survival (HL60 cells; [16]) was 57 days. For the same compound, the “CD11b-positive cells in PB” value (HL60 cells) was 65.5%, the “DNMT1 levels versus untreated cells” value (DNMT1) was “markedly lower” and the LINE-1 methylation level [13] was 66.9%.
In the case of `Nc1ncn([C@@H]2O[C@H](CO)[C@@H](O)[C@H]2O)c(=O)n1` [AZA, azacitidine], the “LINE-1 methylation levels, effect of treatment” value [4] is reported as “did not decrease”, the LINE-1 methylation level [4] is reported as 88.8% and the LINE-1 methylation level [13] is reported as 72.1%.
For `Nc1ncn([C@H]2C[C@H](O)[C@@H](CO)O2)c(=O)n1` [DAC, decitabine, reference compound], the half-life [1] is given as roughly 20 h, the LINE-1 methylation level [4] is given as 75.2% and the “peak plasma concentration of DAC” value ([6]; administration of 0.88 μmol/L/kg DAC (calculated as an AUC equivalent to that of released DAC)) is given as 0.64 µmol/L. The “anemia (hematopoietic toxicity)” value [7] was “severe anemia”, the “survival on long-term administration” value [7] was “died within 80 days” and the anemia ([7]; low dose: DAC 1.25 mg/kg or OR21 3.7 mg/kg) was “more likely than OR21-treated mice to develop anemia”. The toxicity (HL60R cells) was “severe toxicity”, the AUC ([10]; 10.9 μmol/kg (1.67 mg/kg) intravenous) was 0.49 (±0.17) μmol/L/hour and the “enteric bioavailability” value ([10]; higher dose) was “did not result in enteric bioavailability”. The median overall survival (HL60 cells; [14]) was 46.5 days, the “LINE-1 methylation in bone marrow cells” value (HL60 cells) was 56.3% and the hemoglobin levels (HL60 cells) was 15.6 g/dL and 15.6 (±1.22) g/dL. For the same compound, the “human CD45-positive cells in PB” value (HL60 cells; [15]) was 1.67%, the median overall survival (HL60 cells; [16]) was 32 days and the “CD11b-positive cells in PB” value (HL60 cells) was 75.7%. For the same compound, the LINE-1 methylation level [13] was 58.4% and 66.9%.
